Laboratory results published in ChEMBL document CHEMBL5143728, “Next-Generation Diprovocims with Potent Human and Murine TLR1/TLR2 Agonist Activity That Activate the Innate and Adaptive Immune Response” (J Med Chem, 2022).
Active and inactive are the calls of the source. The rule behind the calls is not given here.

Tests used:
Mus musculus [1] = test: Immuno-adjuvant activity in C57BL/6J mouse assessed as increase in level of OVA specific Goat Anti-Mouse IgG-HRP antibody at 10 mg/kg, IM co-treated with ovalbumin at 5 mg/kg incubated for 1 hrs measured on day 14 by ELISA; assay type: functional, organism-based
Method in brief: (§1)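 Female 8-week C57BL/6J mice (ca. 20 g) given i.m. 200 μg (10 mg/kg) agonist mixed with 100 μg OVA (5 mg/kg, low endotoxin) in DMSO:Tween 80:saline 1:1:8 on day 0. Controls received vehicle or OVA alone; 5–8 mice/group. Serum OVA-specific IgG, IgG1 and IgG2b measured by ELISA on day 14. Mean ± SD; one-way ANOVA with Tukey test.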

Toll-like receptor 1/2 [2] = target: T1, Toll-like receptor 1/2 (Homo sapiens, UniProt O60603+Q15399); test: Agonist activity at TLR1/TLR2 in human THP-1 derived macrophages assessed as stimulation of TNF alpha release measured for 4 hrs by ELISA based assay; assay type: cell-based
T1 sequence (O60603 whole entry): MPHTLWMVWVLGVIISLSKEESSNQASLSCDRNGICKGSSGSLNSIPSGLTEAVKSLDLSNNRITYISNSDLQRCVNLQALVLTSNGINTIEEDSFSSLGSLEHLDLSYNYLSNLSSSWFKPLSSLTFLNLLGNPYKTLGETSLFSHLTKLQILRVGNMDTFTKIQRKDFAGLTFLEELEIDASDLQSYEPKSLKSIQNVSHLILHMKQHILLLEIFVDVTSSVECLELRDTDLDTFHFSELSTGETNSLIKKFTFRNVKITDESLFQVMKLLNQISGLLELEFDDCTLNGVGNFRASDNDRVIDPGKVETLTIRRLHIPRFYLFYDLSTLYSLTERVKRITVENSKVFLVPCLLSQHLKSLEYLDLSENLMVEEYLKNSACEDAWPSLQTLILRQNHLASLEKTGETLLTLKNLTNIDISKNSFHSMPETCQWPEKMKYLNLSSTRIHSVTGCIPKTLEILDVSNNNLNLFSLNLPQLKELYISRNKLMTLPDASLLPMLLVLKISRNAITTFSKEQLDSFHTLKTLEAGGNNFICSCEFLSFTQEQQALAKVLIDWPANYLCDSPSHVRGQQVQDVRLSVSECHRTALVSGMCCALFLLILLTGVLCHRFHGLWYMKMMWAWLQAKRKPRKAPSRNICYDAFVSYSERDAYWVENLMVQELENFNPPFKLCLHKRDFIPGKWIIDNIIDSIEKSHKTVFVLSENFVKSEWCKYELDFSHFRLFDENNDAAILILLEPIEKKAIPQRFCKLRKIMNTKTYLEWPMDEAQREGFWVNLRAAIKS
T1 sequence (Q15399 whole entry): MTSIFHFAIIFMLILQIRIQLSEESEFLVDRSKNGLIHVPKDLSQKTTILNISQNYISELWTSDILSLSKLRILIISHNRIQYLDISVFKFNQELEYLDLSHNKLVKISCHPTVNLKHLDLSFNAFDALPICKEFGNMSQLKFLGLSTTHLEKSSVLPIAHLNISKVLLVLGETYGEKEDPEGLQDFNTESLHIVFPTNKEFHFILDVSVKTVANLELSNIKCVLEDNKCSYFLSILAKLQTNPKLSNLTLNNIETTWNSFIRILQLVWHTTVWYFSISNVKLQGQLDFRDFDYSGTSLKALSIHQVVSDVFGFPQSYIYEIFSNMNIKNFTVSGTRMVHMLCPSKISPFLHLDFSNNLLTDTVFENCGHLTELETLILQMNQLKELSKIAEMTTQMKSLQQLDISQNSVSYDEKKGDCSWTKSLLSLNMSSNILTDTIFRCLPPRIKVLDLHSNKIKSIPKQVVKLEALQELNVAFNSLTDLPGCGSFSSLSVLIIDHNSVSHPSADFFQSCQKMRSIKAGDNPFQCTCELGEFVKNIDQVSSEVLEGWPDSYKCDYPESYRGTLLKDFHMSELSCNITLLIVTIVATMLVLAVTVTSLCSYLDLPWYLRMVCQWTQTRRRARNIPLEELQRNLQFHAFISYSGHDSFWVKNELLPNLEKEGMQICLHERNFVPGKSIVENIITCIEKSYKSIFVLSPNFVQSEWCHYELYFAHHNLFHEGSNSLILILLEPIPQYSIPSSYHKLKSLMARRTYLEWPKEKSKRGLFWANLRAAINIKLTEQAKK
Method in brief: (§2)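 THP-1 cells differentiated with 100 nM PMA in RPMI/10% FBS for 24 h, washed, then rested 24 h in fresh medium. Seeded at 0.5 × 10⁵ cells/well and exposed to graded compound concentrations for 4 h, with final DMSO held at 0.1%. LPS served as positive control and DMSO as negative control. Supernatant human TNF-α was read by ELISA. EC50 from duplicate means.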

Mus musculus [3] = test: Immuno-adjuvant activity in C57BL/6J mouse assessed as increase in level of OVA specific Goat Anti-Mouse IgG1-HRP antibody at 10 mg/kg, IM co-treated with ovalbumin at 5 mg/kg incubated for 1 hrs measured on day 14 by ELISA; assay type: functional, organism-based; method in brief: as §1
Mus musculus [4] = test: Immuno-adjuvant activity in C57BL/6J mouse assessed as increase in level of OVA specific Goat Anti-Mouse IgG2b-HRP antibody at 10 mg/kg, IM co-treated with ovalbumin at 5 mg/kg incubated for 1 hrs measured on day 14 by ELISA; assay type: functional, organism-based; method in brief: as §1
Toll-like receptor 1/2 [5] = target: Toll-like receptor 1/2 (Mus musculus, UniProt Q9EPQ1+Q9QUN7); test: Agonist activity at TLR1/TLR2 in wild type C57BL/6J mouse macrophages assessed as stimulation of TNF alpha release measured for 4 hrs by ELISA based assay; assay type: cell-based, Macrophage
Chain of Toll-like receptor 1/2 (Mus musculus, UniProt Q9EPQ1+Q9QUN7) (Q9QUN7 whole entry): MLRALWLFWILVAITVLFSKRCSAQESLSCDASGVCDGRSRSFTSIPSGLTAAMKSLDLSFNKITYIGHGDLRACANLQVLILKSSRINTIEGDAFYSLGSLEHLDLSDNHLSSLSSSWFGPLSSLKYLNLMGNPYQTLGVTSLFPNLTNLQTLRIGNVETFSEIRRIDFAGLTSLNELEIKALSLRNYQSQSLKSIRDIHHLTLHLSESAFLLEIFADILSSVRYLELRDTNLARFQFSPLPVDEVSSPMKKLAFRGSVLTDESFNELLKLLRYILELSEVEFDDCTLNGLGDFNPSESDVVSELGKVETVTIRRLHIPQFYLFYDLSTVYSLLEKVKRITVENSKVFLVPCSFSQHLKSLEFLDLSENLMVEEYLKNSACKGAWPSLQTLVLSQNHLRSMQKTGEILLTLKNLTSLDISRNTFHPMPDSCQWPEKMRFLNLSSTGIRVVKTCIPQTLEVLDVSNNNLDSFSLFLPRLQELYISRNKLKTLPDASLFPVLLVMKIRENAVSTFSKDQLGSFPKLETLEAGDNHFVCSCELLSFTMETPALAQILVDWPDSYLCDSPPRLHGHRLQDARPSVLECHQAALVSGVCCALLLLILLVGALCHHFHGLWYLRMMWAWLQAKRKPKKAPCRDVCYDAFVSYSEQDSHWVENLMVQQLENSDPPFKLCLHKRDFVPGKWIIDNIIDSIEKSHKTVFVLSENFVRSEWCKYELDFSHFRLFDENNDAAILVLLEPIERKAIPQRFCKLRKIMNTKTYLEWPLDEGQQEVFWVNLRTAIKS
Chain of Toll-like receptor 1/2 (Mus musculus, UniProt Q9EPQ1+Q9QUN7) (Q9EPQ1 whole entry): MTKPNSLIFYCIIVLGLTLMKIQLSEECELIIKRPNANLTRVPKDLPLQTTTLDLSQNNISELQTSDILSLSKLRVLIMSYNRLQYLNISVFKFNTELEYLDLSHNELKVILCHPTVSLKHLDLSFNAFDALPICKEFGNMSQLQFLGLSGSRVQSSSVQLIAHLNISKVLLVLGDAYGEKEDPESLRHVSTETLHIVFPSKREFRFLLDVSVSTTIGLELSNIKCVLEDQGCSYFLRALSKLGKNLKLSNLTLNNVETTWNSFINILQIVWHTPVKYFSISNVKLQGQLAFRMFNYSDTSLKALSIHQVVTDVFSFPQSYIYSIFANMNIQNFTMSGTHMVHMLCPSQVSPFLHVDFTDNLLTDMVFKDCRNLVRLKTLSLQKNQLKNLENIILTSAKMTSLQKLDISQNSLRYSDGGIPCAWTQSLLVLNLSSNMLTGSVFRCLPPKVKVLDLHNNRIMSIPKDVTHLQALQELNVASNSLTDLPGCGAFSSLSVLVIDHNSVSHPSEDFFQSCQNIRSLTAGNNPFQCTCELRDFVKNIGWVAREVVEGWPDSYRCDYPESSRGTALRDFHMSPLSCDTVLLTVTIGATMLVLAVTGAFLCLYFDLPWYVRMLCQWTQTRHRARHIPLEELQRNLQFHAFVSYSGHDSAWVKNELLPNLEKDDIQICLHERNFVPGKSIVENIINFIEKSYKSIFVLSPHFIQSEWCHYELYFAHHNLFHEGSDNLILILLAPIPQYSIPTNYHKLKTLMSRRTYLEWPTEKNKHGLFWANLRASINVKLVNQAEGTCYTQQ
Method in brief: (§3)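 Thioglycolate-elicited peritoneal macrophages from wild type C57BL/6J mice, harvested by PBS lavage 4 d after i.p. 4% thioglycolate. Cultured in DMEM/10% FBS at 37 °C, 5% CO2, seeded at 1 × 10⁵ cells/well and exposed to graded compound concentrations for 4 h, with final DMSO ≤0.5% held constant. LPS served as positive control. Supernatant mouse TNF-α was read by ELISA. EC50 from duplicate means.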

Splenocyte = test: In vivo cytotoxicity against C57BL/6 mouse-derived splenocytes loaded with SIINFEKL peptide allografted in immunized C57BL/6J mouse at 10 mg/kg, IM on day 0 and day 28 followed by spleenocytes injection on day 7 and day 35 and measured on day 9 and 37 by flow cytometry; assay type: functional, organism-based
Toll-like receptor 1/2 [6] = target: T1, Toll-like receptor 1/2; test: Agonist activity at TLR1/TLR2 in human THP-1 derived macrophages assessed as stimulation of TNF alpha release measured for 4 hrs by ELISA based assay relative to diprovocim-1; assay type: cell-based; parameters: Activity: concentration or dose not given beside the values; settings: filed as agonist; method in brief: as §2
[7] = target: Toll-like receptor 1/2 (Mus musculus) (UniProt Q9QUN7+Q9EPQ1); test: Agonist activity at TLR1/TLR2 in wild type C57BL/6J mouse macrophages assessed as stimulation of TNF alpha release measured for 4 hrs by ELISA based assay relative to diprovocim-1; assay type: cell-based; parameters: Activity: concentration or dose not given beside the values; settings: Macrophage, filed as agonist; method in brief: as §3
Peritoneal macrophage [8] = test: Stimulation of TNF alpha release in TLR4-sufficient wild type C3H/HeOuJ mouse peritoneal macrophage at 500 nM; assay type: functional, cell-based
Method in brief: (§4)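 Peritoneal macrophages from Tlr4-WT C3H/HeOuJ mice or Tlr4 P712H-mutant C3H/HeJ mice, stimulated with agonist at 500 nM. Released TNF-α measured. LPS run as positive control.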

Peritoneal macrophage [9] = test: Stimulation of TNF alpha release in TLR4- deficient mutant C3H/HeJ mouse peritoneal macrophage at 500 nM; assay type: functional, cell-based; method in brief: as §4

| EC50 (Toll-like receptor 1/2 [2]) [pM] | EC50 (Toll-like receptor 1/2 [5]) [pM] | Activity (Toll-like receptor 1/2 [6]) [%] | Activity [7] [%] | SMILES | Activity (Mus musculus [1]) | Activity (Mus musculus [3]) | Activity (Mus musculus [4]) | Activity (Splenocyte) | Activity (Peritoneal macrophage [8]) | Activity (Peritoneal macrophage [9]) |
| --- | --- | --- | --- | --- | --- | --- | --- | --- | --- | --- |
| 140 | 750 | 100 | 550 | CC(C)(C)OC(=O)NCC(=O)OCCCCCCCCCCCCNC(=O)[C@@H]1CN(C(=O)c2ccc(C(=O)N3C[C@@H](C(=O)N[C@H]4C[C@@H]4c4ccccc4)[C@H](C(=O)N[C@H]4C[C@@H]4c4ccccc4)C3)cc2)C[C@H]1C(=O)N[C@H]1C[C@@H]1c1ccccc1 | Active | Active | Active | Active | – | – |
| – | – | – | – | O=C(N[C@H]1C[C@@H]1c1ccccc1)[C@@H]1CN(C(=O)c2ccc(C(=O)N3C[C@@H](C(=O)N[C@H]4C[C@@H]4c4ccccc4)[C@H](C(=O)N[C@H]4C[C@@H]4c4ccccc4)C3)cc2)C[C@H]1C(=O)N[C@H]1C[C@@H]1c1ccccc1 | Active | Active | Active | Active | Active | Active |
